Measurements as given in ChEMBL document CHEMBL1154095, “Separation of alpha-glucosidase-inhibitory and liver X receptor-antagonistic activities of phenethylphenyl phthalimide analogs and generation of LXRalpha-selective antagonists” (Bioorg Med Chem, 2009).
Calls of active or inactive are those of the source. The rule behind the calls is not given here.

How the values were obtained:
[1] = Inhibition of Saccharomyces sp. alpha-glucosidase assessed as p-nitrophenol release
How it was run: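 Yeast alpha-glucosidase at 0.2 mU/mL in 10 mM phosphate buffer pH 7.0 was preincubated with compound (1% v/v DMSO final) for 10 min at 37 °C. pNPG substrate (final 0.2 mM) was then added and incubated 10 min at 37 °C. The reaction was basified with Na2CO3, and released p-nitrophenol was read at A405. Triplicates, repeated at least twice, normalized averages, IC50.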

[2] = target: T1, Oxysterols receptor LXR-alpha (Homo sapiens, UniProt Q13133); assay: Antagonist activity at human LXRalpha expressed in HEK293 cells assessed as inhibition of beta-galactosidase activity by luciferase reporter gene assay; type: functional, cell-based
T1 sequence (Q13133 whole entry): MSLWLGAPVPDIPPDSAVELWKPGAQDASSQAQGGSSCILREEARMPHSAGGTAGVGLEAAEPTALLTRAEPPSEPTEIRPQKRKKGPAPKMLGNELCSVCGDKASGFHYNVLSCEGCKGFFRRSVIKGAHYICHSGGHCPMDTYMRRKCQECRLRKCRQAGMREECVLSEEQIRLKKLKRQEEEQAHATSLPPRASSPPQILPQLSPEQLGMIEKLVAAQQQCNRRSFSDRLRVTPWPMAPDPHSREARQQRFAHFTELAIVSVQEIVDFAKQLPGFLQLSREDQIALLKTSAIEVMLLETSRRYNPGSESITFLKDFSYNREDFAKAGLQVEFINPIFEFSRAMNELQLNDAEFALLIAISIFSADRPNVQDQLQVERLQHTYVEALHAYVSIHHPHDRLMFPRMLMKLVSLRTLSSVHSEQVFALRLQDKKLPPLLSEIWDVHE

[3] = target: T2, Oxysterols receptor LXR-beta (Homo sapiens, UniProt P55055); assay: Antagonist activity at human LXRbeta expressed in HEK293 cells assessed as inhibition of beta-galactosidase activity by luciferase reporter gene assay; type: functional, cell-based
T2 sequence (P55055 whole entry): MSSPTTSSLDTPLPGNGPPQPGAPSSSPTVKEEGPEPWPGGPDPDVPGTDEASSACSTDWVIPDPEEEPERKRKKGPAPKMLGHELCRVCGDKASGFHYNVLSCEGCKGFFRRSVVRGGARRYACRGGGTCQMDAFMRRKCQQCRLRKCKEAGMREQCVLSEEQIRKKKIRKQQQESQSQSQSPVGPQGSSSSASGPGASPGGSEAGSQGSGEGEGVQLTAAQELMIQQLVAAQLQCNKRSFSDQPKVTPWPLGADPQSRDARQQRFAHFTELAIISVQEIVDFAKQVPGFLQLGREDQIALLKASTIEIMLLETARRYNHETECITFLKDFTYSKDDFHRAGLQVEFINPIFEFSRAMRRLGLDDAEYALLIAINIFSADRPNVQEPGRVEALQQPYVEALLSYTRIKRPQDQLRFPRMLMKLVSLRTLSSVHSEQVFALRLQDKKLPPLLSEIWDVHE

Saccharomyces sp. = assay: Inhibition of Saccharomyces sp. alpha-glucosidase by non-competitive Lineweaver-Burke analysis
[4] = target: Liver X receptor (LXR alpha AND LXR beta) (Homo sapiens) (UniProt Q13133+P55055); assay: Selectivity ratio of IC50 for human LXRbeta over IC50 for human LXRalpha; type: protein assay

Row | SMILES | IC50 [1] [µM] | IC50 [2] [µM] | IC50 [3] [µM] | Activity (Saccharomyces sp.) | Selectivity ratio [4] | Selectivity Index [4]
1 | COc1ccc(/C=C/c2ccc(N3C(=O)c4ccccc4C3=O)cc2)cc1OC | > 100 | 3.8 | > 30 | – | – | –
2 | COc1cccc(CCc2ccc(N3C(=O)c4ccccc4C3=O)cc2)c1 | > 100 | 2.4 | 3.5 | – | – | –
3 | COc1ccc(CCc2cccc(N3C(=O)c4ccccc4C3=O)c2)cc1OC | > 100 | > 30 | > 30 | – | – | –
4 | O=C1c2c(Cl)c(Cl)c(Cl)c(Cl)c2C(=O)N1c1cccc(CCc2ccccc2)c1 | > 100 | > 30 | > 30 | – | – | –
5 | COc1ccc(CCc2ccc(N3C(=O)c4c(Cl)c(Cl)c(Cl)c(Cl)c4C3=O)cc2)cc1OC | 18 | > 30 | > 30 | Active | – | –
6 | O=C1c2c(Cl)c(Cl)c(Cl)c(Cl)c2C(=O)N1c1ccc(CCc2ccc(O)c(O)c2)cc1 | > 100 | 5.1 | > 30 | – | – | –
7 | O=C1c2c(Cl)c(Cl)c(Cl)c(Cl)c2C(=O)N1c1cccc(CCc2ccc(O)c(O)c2)c1 | 23 | 6.3 | 21 | – | – | –
8 | O=C1c2ccccc2C(=O)N1c1cccc(CCc2ccccc2)c1 | > 100 | – | – | – | – | –
9 | COc1ccc(CCc2cccc(N3C(=O)c4c(Cl)c(Cl)c(Cl)c(Cl)c4C3=O)c2)cc1 | 49 | 5.5 | > 30 | – | – | –
10 | O=C1c2c(Cl)c(Cl)c(Cl)c(Cl)c2C(=O)N1c1cccc(CCc2cccc(O)c2)c1 | 50 | 2.6 | > 30 | – | – | –
11 | O=C1c2ccccc2C(=O)N1c1ccccc1CCc1ccc(O)c(O)c1 | > 100 | 9.8 | > 30 | – | – | –
12 | COc1ccc(CCc2cccc(N3C(=O)c4c(Cl)c(Cl)c(Cl)c(Cl)c4C3=O)c2)cc1OC | 83 | > 30 | > 30 | – | – | –
13 | COc1cccc(CCc2ccc(N3C(=O)c4c(Cl)c(Cl)c(Cl)c(Cl)c4C3=O)cc2)c1 | 65 | 6.9 | > 30 | – | – | –
14 | O=C1c2ccccc2C(=O)N1c1ccc(CCc2cccc(O)c2)cc1 | > 100 | 7.5 | > 30 | – | – | –
15 | O=C1c2ccccc2C(=O)N1c1cccc(CCc2ccc(O)c(O)c2)c1 | 38 | 6.1 | 7.6 | – | – | –
16 | O=C1c2c(Cl)c(Cl)c(Cl)c(Cl)c2C(=O)N1c1ccc(CCc2cccc(O)c2)cc1 | 21 | 3.9 | > 30 | – | – | –
17 | c1cc2cc(c1)Oc1ccc(cc1)CCc1ccccc1-c1ccc(cc1)CC2 | – | – | – | – | 11 | –
18 | O=C1c2c(Cl)c(Cl)c(Cl)c(Cl)c2C(=O)N1c1cccc(/C=C/c2ccc(O)c(O)c2)c1 | 13 | 6.6 | > 30 | – | – | –
19 | O=C1c2ccccc2C(=O)N1c1ccc(CCc2ccc(O)c(O)c2)cc1 | > 100 | 1.7 | > 3 | – | – | –
20 | O=C1c2c(Cl)c(Cl)c(Cl)c(Cl)c2C(=O)N1c1cccc(CCc2ccc(O)cc2)c1 | > 100 | 3.7 | > 30 | – | – | –

Row | SMILES | IC50 [1] [µM] | IC50 [2] [µM] | IC50 [3] [µM] | Activity (Saccharomyces sp.) | Selectivity ratio [4] | Selectivity Index [4]
21 | O=C1c2ccccc2C(=O)N1c1ccc(/C=C/c2ccc(O)c(O)c2)cc1 | > 100 | 1.6 | > 1 | – | – | –
22 | O=C1c2c(Cl)c(Cl)c(Cl)c(Cl)c2C(=O)N1c1cccc(/C=C/c2ccccc2)c1 | 31 | > 30 | > 30 | – | – | –
23 | COc1ccc(CCc2ccc(N3C(=O)c4ccccc4C3=O)cc2)cc1OC | > 100 | 4.8 | 4.3 | – | – | –
24 | COc1ccc(CCc2ccccc2N2C(=O)c3ccccc3C2=O)cc1OC | > 100 | – | – | – | – | –
25 | COc1ccc(/C=C/c2ccc(N3C(=O)c4c(Cl)c(Cl)c(Cl)c(Cl)c4C3=O)cc2)cc1OC | 40 | > 20 | 14 | – | – | –
26 | O=C1c2ccccc2C(=O)N1c1ccc(CCc2ccc(O)cc2)cc1 | > 100 | 2.9 | > 30 | – | – | –
27 | O=C1c2c(Cl)c(Cl)c(Cl)c(Cl)c2C(=O)N1c1ccc(CCc2ccc(O)cc2)cc1 | 23 | > 30 | > 30 | – | – | –
28 | COc1ccc(CCc2ccc(N3C(=O)c4c(Cl)c(Cl)c(Cl)c(Cl)c4C3=O)cc2)cc1 | > 100 | 8.8 | > 30 | – | – | –
29 | O=C1c2c(Cl)c(Cl)c(Cl)c(Cl)c2C(=O)N1c1ccccc1CCc1ccc(O)c(O)c1 | 20 | 15 | 17 | – | – | –
30 | COc1cccc(CCc2cccc(N3C(=O)c4c(Cl)c(Cl)c(Cl)c(Cl)c4C3=O)c2)c1 | 69 | 4.2 | > 30 | – | – | –
31 | O=C1c2c(Cl)c(Cl)c(Cl)c(Cl)c2C(=O)N1c1ccccc1CCc1ccccc1 | > 100 | > 3 | > 3 | – | – | –
32 | COc1ccc(CCc2ccc(N3C(=O)c4ccccc4C3=O)cc2)cc1 | > 100 | 0.2 | > 30 | – | – | > 150
33 | O=C1c2c(Cl)c(Cl)c(Cl)c(Cl)c2C(=O)N1c1ccc(CCc2ccccc2)cc1 | 17 | > 30 | > 30 | – | – | –
34 | O=C1c2ccccc2C(=O)N1c1ccc(CCc2ccccc2)cc1 | > 100 | – | – | – | – | –
35 | O=C1c2ccccc2C(=O)N1c1ccc(/C=C/c2ccccc2)cc1 | 90 | > 30 | > 30 | – | – | –
36 | O=C1c2ccccc2C(=O)N1c1ccccc1CCc1ccccc1 | 16.2 | – | – | – | – | –
37 | O=C1c2c(Cl)c(Cl)c(Cl)c(Cl)c2C(=O)N1c1ccc(/C=C/c2ccc(O)c(O)c2)cc1 | > 100 | 2.7 | > 30 | – | – | –
38 | O=C1c2c(Cl)c(Cl)c(Cl)c(Cl)c2C(=O)N1c1ccc(/C=C/c2ccccc2)cc1 | 21 | > 30 | > 30 | – | – | –
39 | COc1ccc(/C=C/c2cccc(N3C(=O)c4c(Cl)c(Cl)c(Cl)c(Cl)c4C3=O)c2)cc1OC | 27 | > 30 | > 30 | – | – | –
40 | COc1ccc(CCc2ccccc2N2C(=O)c3c(Cl)c(Cl)c(Cl)c(Cl)c3C2=O)cc1OC | > 100 | 6.1 | 7.7 | – | – | –
